Measured values: ChEMBL document CHEMBL5252537, “Usnic Acid Benzylidene Analogues as Potent Mechanistic Target of Rapamycin Inhibitors for the Control of Breast Malignancies” (J Nat Prod, 2017)
pIC50: −log10 of the molar value. Active and inactive are the calls of the source. The rule behind the calls is not given here.

Assays:
MCF-10A = test: Cytotoxicity against human MCF-10A cells at 6 times of IC50 incubated for 24 hrs by MTT assay; type: toxicity, cell-based
Method in brief: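 MCF-10A cells seeded at 3 × 10^4/well and allowed to attach overnight. Treated with compound in serum-free medium, in triplicate, for 24 h; vehicle wells got the maximum DMSO amount. Doxorubicin (10 μM) was the positive control. MTT for 4 h, formazan dissolved in DMSO, A570 blank-subtracted. Cell numbers from a standard curve; viability expressed versus DMSO wells.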

MCF7 [1] = test: Antitumor activity against human MCF7 cells xenografted in athymic nude mouse assessed as inhibition of tumor growth at 10 mg/kg, ip administered for 3 weeks; parameters: scale not given: the % may be the effect or the level left
MCF7 [2] = test: Antiproliferative activity against human MCF7 cells incubated for 72 hrs by MTT assay; type: functional, cell-based; details: MCF7, 72 h
Method in brief: (§1)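 Cells seeded at 5 × 10^3/well and allowed to attach overnight, then washed with PBS. Compound diluted from 10 mM DMSO stock into medium (100 ng/mL HGF added for c-Met-expressing cells), in triplicate, 72 h at 37 °C. MTT added for 4 h, formazan dissolved in DMSO, absorbance read at 570 nm. Cell numbers taken from a standard curve; IC50 calculated.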

[3] = biological target: Serine/threonine-protein kinase mTOR (Homo sapiens) (UniProt P42345); test: In vivo inhibition of mTOR in human MCF7 cells xenografted in athymic nude mouse assessed as downregulation of phosphorylated S6K level at 10 mg/kg, ip
SK-BR-3 = test: Induction of autophagy in human SK-BR-3 cells assessed as autophagic vacuoles by microscopic analysis; type: functional, cell-based
Method in brief: (§2)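 Cells of each line treated with compound and examined by light microscopy for autophagic vacuoles, compared with control cells.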

[4] = biological target: Serine/threonine-protein kinase mTOR (Homo sapiens) (UniProt P42345); test: Inhibition of mTOR in human MDA-MB-231 cells assessed as reduction in p-S6K level at 0.25 to 0.5 uM by Western blot analysis; type: cell-based; details: dose 0.25-0.5 µM
Method in brief: (§3)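 Cells seeded at 5 × 10^5 per 100 mm dish and allowed to attach overnight. Treated with compound or DMSO for 72 h (HGF 100 ng/mL added for MDA-MB-231). Lysed in RIPA buffer with protease inhibitors. 30 μg protein run on SDS-PAGE, transferred to PVDF, blocked in 5% BSA/TBST. Primary antibodies overnight at 4 °C, HRP secondary antibodies, chemiluminescent detection.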

MCF7 [5] = test: Inhibition of colony formation in human MCF7 cells assessed as reduction in colony diameter at 0.2 uM incubated for 8 days by inverted phase contrast microscopic analysis (reference value: 50 micrometer); type: functional; details: time 8 day
Method in brief: (§4)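 Soft agar assay: 5 × 10^3 MCF-7 cells per well in a cell/agar matrix layered over a base agar layer. Overlaid with 10% serum medium containing 0.2 or 0.6 μM compound, or DMSO. Colonies photographed under inverted phase-contrast microscopy after 8 days. Matrix then solubilized, MTT added (4 h, 37 °C), detergent added, A570 read. Growth normalized to DMSO.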

MDA-MB-231 [6] = test: Antiproliferative activity against human MDA-MB-231 cells incubated for 72 hrs by MTT assay; type: functional, cell-based; details: MDA-MB-231, 72 h; method in brief: as §1
MDA-MB-468 = test: Induction of autophagy in human MDA-MB-468 cells assessed as autophagic vacuoles by microscopic analysis; type: functional, cell-based; method in brief: as §2
MDA-MB-231 [7] = test: Anti-invasive activity in human MDA-MB-231 cells after 24 hrs […]; type: functional, cell-based; details: MDA-MB-231, 24 h
mTORC2 (Homo sapiens) = mTORC2 (Homo sapiens) (UniProt P42345+Q6R327+Q9BVC4+Q9BPZ7); test: Inhibition of mTORC2 in human MCF7 cells assessed as reduction in Akt phosphorylation at Ser473 residue at 0.25 to 0.5 uM by Western blot analysis; type: cell-based; details: dose 0.25-0.5 µM; method in brief: as §3
MDA-MB-231 [8] = test: Antitumor activity against human MDA-MB-231/GFP cells xenografted in athymic nude mouse assessed as reduction in mean tumor volume at 10 mg/kg, ip measured after 34 days post inoculation (reference value: 1835 +/- 251 mm3); details: time 34 day
[9] = biological target: Serine/threonine-protein kinase mTOR (Homo sapiens) (UniProt P42345); test: In vivo inhibition of mTOR in human MDA-MB-231/GFP cells xenografted in athymic nude mouse assessed as downregulation of phosphorylated S6K level at 10 mg/kg, ip
MCF7 [10] = test: Induction of autophagy in human MCF7 cells assessed as increase in LC3 level at 0.4 to 0.8 uM by Western blotting analysis; type: functional, cell-based; details: dose 0.4-0.8 µM; method in brief: as §3
MCF7 [11] = test: Inhibition of colony formation in human MCF7 cells assessed as reduction in colony diameter at 0.6 uM incubated for 8 days by inverted phase contrast microscopic analysis (reference value: 50 micrometer); type: functional; details: time 8 day; method in brief: as §4

In the case of CC(=O)C1=C(O)C=C2Oc3c(C(=O)/C=C/c4ccc(OC(F)(F)F)cc4)c(O)c(C)c(O)c3[C@]2(C)C1=O, the Activity (MCF-10A) was “Non-Toxic”, the Activity (MCF7 [1]) was 64.8% and the pIC50 (MCF7 [2]) was 6.55. The inhibition [3] was “Active”, the Activity (SK-BR-3) was “Active” and the inhibition [4] was “Active”. For the same molecule, the Activity (MCF7 [5]) was 370 um, the pIC50 (MDA-MB-231 [6]) was 6.49 and the Activity (MDA-MB-468) was “Active”. The pIC50 (MDA-MB-231 [7]) was 6.38, the inhibition (mTORC2 (Homo sapiens)) was “Active” and the Activity (MDA-MB-231 [8]) was 692 mm3. For the same molecule, the inhibition [9] was “Active”, the Activity (MCF7 [10]) was “Active” and the Activity (MCF7 [11]) was 122 um.
